Calls of active or inactive are those of the source. The rule behind the calls is not given here.
Columns and labels:
[1] = biological target: T1, Fatty-acid amide hydrolase 1 (Homo sapiens) (UniProt O00519); experiment: Inhibition of human FAAH expressed in COS7 cell membranes at 10 uM pre-incubated for 10 mins before [3H]-AEA substrate addition by liquid scintillation counting; conditions: COS-7
T1 sequence (whole entry): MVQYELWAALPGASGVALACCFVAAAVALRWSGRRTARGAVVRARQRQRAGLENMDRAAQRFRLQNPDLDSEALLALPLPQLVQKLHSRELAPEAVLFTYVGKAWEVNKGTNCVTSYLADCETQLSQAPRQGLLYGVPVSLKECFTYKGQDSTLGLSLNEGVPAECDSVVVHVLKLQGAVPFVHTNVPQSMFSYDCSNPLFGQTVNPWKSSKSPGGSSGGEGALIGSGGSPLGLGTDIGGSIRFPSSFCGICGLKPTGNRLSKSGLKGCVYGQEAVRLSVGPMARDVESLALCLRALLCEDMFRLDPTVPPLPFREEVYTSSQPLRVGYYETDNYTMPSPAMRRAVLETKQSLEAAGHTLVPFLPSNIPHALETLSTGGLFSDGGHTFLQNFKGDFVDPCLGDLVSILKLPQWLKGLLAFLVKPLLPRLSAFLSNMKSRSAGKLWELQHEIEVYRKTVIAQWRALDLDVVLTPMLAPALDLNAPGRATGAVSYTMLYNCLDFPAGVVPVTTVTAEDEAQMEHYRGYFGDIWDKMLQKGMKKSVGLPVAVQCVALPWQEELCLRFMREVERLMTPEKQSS

[2] = biological target: T2, Monoacylglycerol lipase ABHD6 (Homo sapiens) (UniProt Q9BV23); experiment: Inhibition of human ABHD6 expressed in HEK293 cells assessed as remaining enzyme activity by measuring reduction in glycerol production from 1-AG hydrolysis at 1 uM pre-incubated for 30 mins before 1-AG substrate addition and measured 90 mins post substrate addition by fluorescence method; values are per cent of control
T2 sequence (whole entry): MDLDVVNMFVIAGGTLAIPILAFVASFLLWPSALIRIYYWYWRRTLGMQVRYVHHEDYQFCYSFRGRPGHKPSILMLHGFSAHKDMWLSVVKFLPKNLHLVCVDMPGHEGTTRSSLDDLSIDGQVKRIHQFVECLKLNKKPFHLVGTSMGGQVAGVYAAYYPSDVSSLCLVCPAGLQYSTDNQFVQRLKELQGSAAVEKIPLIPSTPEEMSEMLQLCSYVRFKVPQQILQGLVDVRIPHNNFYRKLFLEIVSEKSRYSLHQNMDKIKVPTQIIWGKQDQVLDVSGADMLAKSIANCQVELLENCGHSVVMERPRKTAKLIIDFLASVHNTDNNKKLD

[3] = biological target: T3, Monoglyceride lipase (Homo sapiens) (UniProt Q99685); experiment: Inhibition of human MAGL expressed in HEK293 cells at 10 uM pre-incubated for 10 mins before 2-AG substrate addition by HPLC method; assay type: cell-based
T3 sequence (whole entry): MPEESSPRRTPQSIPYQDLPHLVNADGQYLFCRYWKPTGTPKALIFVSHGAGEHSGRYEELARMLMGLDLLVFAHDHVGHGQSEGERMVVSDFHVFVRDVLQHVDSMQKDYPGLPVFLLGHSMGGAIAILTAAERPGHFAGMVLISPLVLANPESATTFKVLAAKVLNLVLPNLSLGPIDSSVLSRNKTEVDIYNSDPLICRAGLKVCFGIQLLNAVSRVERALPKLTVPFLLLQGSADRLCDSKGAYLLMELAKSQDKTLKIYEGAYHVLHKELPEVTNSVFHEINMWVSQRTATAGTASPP
Method in brief: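 Lysates of hMAGL-overexpressing HEK293 cells in 50 mM Tris–HCl pH 7.4 with 1 mM EDTA. After a 10 min preincubation with inhibitor or DMSO, 2-AG was added (final 50 µM) and incubated 10 min at 37 °C. The reaction was stopped and samples centrifuged. Arachidonic acid formation and 2-AG depletion were measured by HPLC. Replicates as for the FAAH assay.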

[4] = biological target: T4, Lysophosphatidylserine lipase ABHD12 (Homo sapiens) (UniProt Q8N2K0); experiment: Inhibition of human ABHD12 expressed in HEK293 cells assessed as remaining enzyme activity at 1 uM pre-incubated for 10 mins before 2-AG substrate addition by HPLC method; assay type: cell-based
T4 sequence (whole entry): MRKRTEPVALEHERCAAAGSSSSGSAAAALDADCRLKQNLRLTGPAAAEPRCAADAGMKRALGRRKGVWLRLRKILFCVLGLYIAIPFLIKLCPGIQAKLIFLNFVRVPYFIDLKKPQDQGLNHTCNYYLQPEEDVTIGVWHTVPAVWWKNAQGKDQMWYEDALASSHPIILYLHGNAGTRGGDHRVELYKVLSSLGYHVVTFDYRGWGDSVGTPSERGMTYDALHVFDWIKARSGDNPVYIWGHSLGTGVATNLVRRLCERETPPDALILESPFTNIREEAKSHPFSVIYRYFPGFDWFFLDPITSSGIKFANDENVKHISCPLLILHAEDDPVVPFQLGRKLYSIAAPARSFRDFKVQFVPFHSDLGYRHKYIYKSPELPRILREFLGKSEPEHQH

[5] = biological target: T2, Monoacylglycerol lipase ABHD6 (Homo sapiens); experiment: Reversible inhibition of human ABHD6 expressed in HEK293 cells at 1 uM pre-incubated for 10 mins before 2-AG substrate addition followed by rapid 40 fold compound dilution measured after 10 to 90 mins by HPLC method; assay type: cell-based

| SMILES | inhibition [1] | residual activity [2] [%] | inhibition [3] [%] | inhibition [4] | inhibition [5] |
| --- | --- | --- | --- | --- | --- |
| CCOc1nn(Cc2cccc([N+](=O)[O-])c2)c(=O)o1 | inactive | 63 | 30 | inactive | – |
| CCCCCCCCCCC[C@@H](C[C@@H]1OC(=O)[C@H]1CCCCCC)OC(=O)[C@H](CC(C)C)NC=O | – | – | – | – | Active |
